Screening data from PubChem BioAssay.
Sampled rows, rich in hits. Any-hit rate of the full collection: about 3%.
Apaf-1 inh: blocks human Apaf-1 apoptosome activity. reconstituted apoptosome caspase-3 activity, DEVD-Rh110 fluorescence. 0.71% of 330,000 active. O14727. inhibition, % at 20 µM; active means inhibition of at least 40% at 20 µM;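 further: plate controls were DMSO wells for no effect and DEVD-CHO caspase inhibitor wells for full effect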
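Material: reconstituted apoptosome with Apaf-1, cytochrome c, caspase-9, procaspase-3, dATP / Buffer or medium: pH 7.5 Hepes buffer with CHAPS, BSA, DTT / Also added: cytochrome c with DEVD-Rh110 / Schedule: compound with Apaf-1, dATP, procaspase-3 30 min, then 50 min reaction, room temperature / Technique: rhodamine 110 fluorescence at Ex 480/Em 540 nm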
UCH37 DUB inh: inhibitors of human deubiquitinating enzyme UCH37; Q9Y5K5; purified proteasome/UCH37, Ub-AMC cleavage fluorescence; inhibition, % (test concentration not listed); 0.33% of 330,000 active; AID 588478;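 active means mean inhibition over replicate wells above about 20%, limit read from the data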;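 further: 0% = compound-free wells with enzyme and 100% = wells lacking proteasome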
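Material: Human UCH37 enzyme supplied as purified proteasome complex | Schedule: 30 min preincubation with enzyme, 25 min cleavage at room temperature | Detection: AMC fluorescence 355/460 nm | Measure: % inhibition of Ub-AMC cleavage fluorescence | Controls: Wells without proteasome as full block, compound-free enzyme plus substrate as uninhibited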
UBC13 inh: human UBC13 polyubiquitination inhibition. UBC13 polyubiquitin chain formation, TR-FRET. inhibition, % at 20 µM. 0.47% of 330,000 active; in the data active means inhibition above about 45%, passing the limit was not always enough
Target sequence (P61088 whole entry, looked up): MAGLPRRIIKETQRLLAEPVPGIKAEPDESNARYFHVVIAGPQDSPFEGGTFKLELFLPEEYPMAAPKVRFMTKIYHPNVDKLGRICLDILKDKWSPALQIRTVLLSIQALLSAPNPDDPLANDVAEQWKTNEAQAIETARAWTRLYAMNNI
MEKK2mut PB1 HTS: signal of MEK5 binding to mutant human MEKK2 PB1 domain; percent response, % at 10 µM; 0.35% of 290,000 active; bead flow cytometry, Alexa488-MEK5 binding to MEKK2 mutant; in the data active means percent response above about 24%, passing the limit was not always enough
MEKK2wt PB1 HTS: raises or lowers MEK5 binding to wildtype human MEKK2 PB1 domain; 1.1% of 290,000 active; Q9Y2U5; binding response (% of control), % at 10 µM; bead flow cytometry, Alexa488-MEK5 binding to MEKK2 WT; actives lie on both sides; in the data active means binding response below about 67% or above about 130%
MEKK3 PB1 HTS: modulators (inhibitors or enhancers) of MEK5 binding to human MEKK3 PB1 domain. Q99759. bead-based flow cytometry, Alexa488-MEK5 binding to MEKK3; actives lie on both sides; 0 = blocked by unlabeled MEK5, 100 = vehicle. binding response (% of control), % at 10 µM. 1.4% of 290,000 active. AID 1529;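 active means binding response more than 3 SD above or below the average of its plate-row segment, actives on both sides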;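 further: Alexa488 bead fluorescence after subtracting the streptavidin-only scavenger bead signal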
Target sequence (Q99759 whole entry, looked up, the tested form may be a part): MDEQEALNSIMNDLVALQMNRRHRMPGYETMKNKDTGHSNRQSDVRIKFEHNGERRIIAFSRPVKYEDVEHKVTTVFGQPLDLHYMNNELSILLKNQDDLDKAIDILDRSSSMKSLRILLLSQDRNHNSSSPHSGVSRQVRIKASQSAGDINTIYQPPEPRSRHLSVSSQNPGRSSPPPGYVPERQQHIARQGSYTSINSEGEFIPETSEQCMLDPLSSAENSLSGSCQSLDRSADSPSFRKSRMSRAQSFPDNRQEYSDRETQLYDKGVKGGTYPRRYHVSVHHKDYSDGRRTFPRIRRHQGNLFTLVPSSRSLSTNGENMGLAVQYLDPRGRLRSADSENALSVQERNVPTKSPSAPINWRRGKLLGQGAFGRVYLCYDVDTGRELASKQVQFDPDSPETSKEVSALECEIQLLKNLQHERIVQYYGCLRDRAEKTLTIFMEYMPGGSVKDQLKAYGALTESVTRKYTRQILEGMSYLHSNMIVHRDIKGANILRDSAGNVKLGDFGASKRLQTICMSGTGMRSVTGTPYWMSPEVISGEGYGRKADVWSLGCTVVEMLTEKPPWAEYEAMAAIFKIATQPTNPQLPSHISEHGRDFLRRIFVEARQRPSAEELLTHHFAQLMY
MEKK2wt confirm: raises or lowers MEK5 binding to wildtype human MEKK2, retest. binding response (% of control), % at 10 µM. bead flow cytometry, Alexa488-MEK5 binding to MEKK2 WT; actives lie on both sides. shares compounds with MEKK3 PB1 HTS. 2.4% of 5,900 active; in the data active means binding response below about 16% or above about 210%; inactive means in between
MEKK2mut-MEK5: signal of MEK5 binding to mutant human MEKK2, retest | shares compounds with MEKK3 PB1 HTS | percent response, % at 10 µM | 2% of 5,900 active | bead flow cytometry, Alexa488-MEK5 binding to MEKK2 mutant; in the data active means percent response mostly above about 71%, no sharp cut-off; inactive means mostly below about 38%;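 further: higher means compound restores mutant binding toward wildtype level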
MEKK3 confirm: confirmation of inhibitors of MEK5 binding to human MEKK3; shares compounds with MEKK3 PB1 HTS; bead flow cytometry, Alexa488-MEK5 binding to MEKK3; stronger effect = lower value; binding response (% of control), % at 10 µM; 1.8% of 5,900 active; AID 1894;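 active means binding response below 72% of control, or above a set upper limit, though filed actives all read lower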;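 further: 100% = DMSO only wells and 0% = binding blocked by excess unlabeled MEK5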
The depositor's hits bear a star; i = inactive; ? = inconclusive; nt = no result shown; [ ] = dose if it differs, or a comment.

SMILES	Apaf-1 inh	UCH37 DUB inh	UBC13 inh	MEKK2mut PB1 HTS	MEKK2wt PB1 HTS	MEKK3 PB1 HTS	MEKK2wt confirm	MEKK2mut-MEK5	MEKK3 confirm
CN(C)CCc1cc2c(c3c1ccc1ccccc13)OCO2	7.6	-35.5	?	19.0	174.0*	110.0	141.0	25.0	105.0
CCNC(=O)c1ccc(-n2nc(C)cc2-c2ccccc2)cc1	4.4	2.4	1.4	1.0	102.0	104.0	nt	nt	nt
S=C(Nc1cccc(Cl)c1)N(CCCN1CCCC1)Cc1cccn1Cc1ccc(Cl)cc1	-7.6	5.4	17.5	8.0	262.0*	105.0	221.0*	63.0	114.0
N#CC(C#N)=CC1=C2OC(c3ccccc3)=CC(c3ccccc3)=C2CCC1	-10.7	5.5	2.5	-12.0	72.0*[inhibitor]	74.0*[inhibitor]	75.0	-3.0	77.0
Cn1nc(C(F)(F)F)c(-c2ccc(Br)cc2)c1NC(=O)Nc1ccc(F)cc1F	-2.3	4.3	5.9	31.0	138.0*	133.0*	110.0	2.0	102.0
c1ccc(C(NCCNC(c2ccccc2)c2ccccc2)c2ccccc2)cc1	18.0	2.5	22.1	27.0*	142.0*	111.0	151.0	26.0	108.0
O=C(c1cc2c(s1)CCCC2)N1CCN(S(=O)(=O)c2ccccc2)CC1	18.0	1.7	-1.8	nt	nt	nt	nt	nt	nt
CCCCN1C(=N)N([C@@H](CCC)CN2CCC[C@H]2CN2C(N)=NC[C@@H]2Cc2ccccc2)C[C@H]1[C@H](C)CC	34.0	-0.5	37.0	nt	nt	nt	nt	nt	nt
Cc1ccc(OCCC(=O)OCC(=O)Nc2c(C)nn(-c3ccccc3)c2C)cc1	2.7	-2.3	-2.9	nt	nt	nt	nt	nt	nt
Cc1cccc(N2C(=O)CSC2=NNC(=O)c2ccc(Br)cc2)c1C	nt	-0.1	nt	nt	nt	nt	nt	nt	nt
CS(=O)(=O)Nc1ccc(C2=NN(S(C)(=O)=O)C(c3ccc4c(c3)OCO4)C2)cc1 (centres undefined)	-4.2	-132.6	-38.9	nt	nt	6.0*[inhibitor]	70.0	-7.0	72.0
C/C(=N\NC(=S)Nc1cccc(C)c1)c1ccco1	-1.3	nt	6.5	-18.0	9.0*[inhibitor]	7.0*[inhibitor]	106.0	5.0	105.0
CC(NCC(O)COC1CCC(C(C)(C)C)CC1)c1ccccc1 (centres undefined)	8.1	4.2	29.8	0.0	110.0	111.0	nt	nt	nt
COc1cccc(OC)c1C(=O)Nc1sc2c(c1C(N)=O)CCN(Cc1ccccc1)C2	7.6	-9.6	1.5	2.0	99.0	102.0	nt	nt	nt
CN(C)S(=O)(=O)c1ccc(C(=O)Nc2cc(S(=O)(=O)Nc3ccccc3Cl)ccc2N2CCCCC2)cc1	-8.2	-3.2	-20.8	-3.0	94.0	94.0	nt	nt	nt
COc1ccc2c(C)c(C)c(=O)oc2c1OC	-10.2	-48.7	11.5	-26.0	0.0*[inhibitor]	2.0*[inhibitor]	104.0	-1.0	101.0
Cn1c(Cn2cnc([N+](=O)[O-])n2)nnc1SCC(=O)Nc1ccccc1	-2.4	nt	-6.4	1.0	110.0	144.0*	106.0	0.0	105.0
O=C(CSc1nnc(-c2ccccc2F)o1)NC1CC1	4.3	-3.2	-16.9	nt	nt	nt	nt	nt	nt
CC(=O)Nc1cccc(Oc2ncnc3scc(-c4ccccc4)c23)c1	5.5	2.0	3.2	-1.0	110.0	101.0	nt	nt	nt
COC(=O)C(NC(=O)CSc1nc(N)cc(=O)[nH]1)c1ccccc1 (centres undefined)	10.9	1.1	-4.8	-3.0	95.0	98.0	nt	nt	nt
CCOC(=O)/C=c1\s/c(=C\c2ccc(C)cc2)c(=O)n1CC(=O)NCc1ccco1	8.6	nt	-15.2	-1.0	96.0	98.0	nt	nt	nt
Cc1ccc(-c2nn(-c3ccccc3)cc2/C=C/C(=O)OCC(=O)NC2CC2)o1	17.9	i	19.6	5.0	116.0	131.0*	96.0	-7.0	89.0
CC1CCCN(CCOCCOc2ccc(Br)cc2Cl)C1 (centres undefined)	-0.3	3.5	16.3	7.0	112.0	150.0*	111.0	11.0	98.0
CC(C)CCNC(=S)Nc1ccc(Br)cc1	-6.7	3.8	7.6	-2.0	92.0	85.0	nt	nt	nt
COc1cccc2cc(C(=O)NCC3CCCO3)c(=O)oc12 (centres undefined)	-5.0	-4.8	0.6	nt	nt	nt	nt	nt	nt
SMILES	Apaf-1 inh	UCH37 DUB inh	UBC13 inh	MEKK2mut PB1 HTS	MEKK2wt PB1 HTS	MEKK3 PB1 HTS	MEKK2wt confirm	MEKK2mut-MEK5	MEKK3 confirm
Cn1ccnc1Sc1ccc(C=O)cc1[N+](=O)[O-]	4.0	2.7	-16.0	-2.0	91.0	74.0*[inhibitor]	94.0	-7.0	96.0
COc1cccc(-c2ccc(NC(=O)C3CCCN(Cc4cnn(C)c4)C3)cc2)c1 (centres undefined)	19.8	2.5	7.1	11.0	132.0	100.0	nt	nt	nt
Cc1ccc2nnnc(-c3ccccc3)c2c1	0.6	1.6	4.6	-9.0	54.0*[inhibitor]	88.0	98.0	8.0	104.0
CC(=O)c1cccc(N(C(=O)c2cnccn2)C(C(=O)NCc2ccccc2)c2ccco2)c1 (centres undefined)	-0.6	3.4	-0.3	9.0	118.0	124.0*	100.0	5.0	97.0
COc1ccccc1NC(C)C(=O)N/N=C/c1cccs1 (centres undefined)	-7.8	nt	2.1	-9.0	92.0	107.0	nt	nt	nt
O=C(NCC1CCCO1)c1ccc2c(=O)n(CC3CCCO3)c(=S)[nH]c2c1 (centres undefined)	5.7	4.7	4.7	-18.0	3.0*[inhibitor]	2.0*[inhibitor]	97.0	-4.0	101.0
CC1=CN(S(=O)(=O)c2ccc(C)cc2)C[C@@H]2c3ccccc3N(S(=O)(=O)c3ccc(C)cc3)[C@H]12	9.0	1.7	nt	nt	nt	nt	nt	nt	nt
CC1=CC(C)(C)C(C(=O)O)C(C(=O)O)C1 (centres undefined)	11.1	4.4	-8.7	10.0	136.0*	141.0*	112.0	19.0	88.0
COc1ccc(-c2cc(C(=O)OCC(=O)c3ccc(C)c([N+](=O)[O-])c3)c3ccccc3n2)cc1	-12.1	-67.1	4.1	0.0	103.0	130.0*	94.0	-3.0	97.0
CCC1=C2CC[C@H]3C(=O)N(CC(=O)OC)C(=O)[C@H]3[C@H]2[C@@]2(C)C(=NCC(=O)OC)OC(=O)N2C1=O	-1.2	-1.1	4.9	3.0	89.0	85.0	nt	nt	nt
CCN(CC)CCNC(=O)c1ccc(NC(=O)c2cn(-c3ccccc3)nc2-c2cccs2)cc1	25.1	4.7	102.6*	49.0	212.0*	107.0	212.0*	53.0	108.0
